pIC50: −log10 of the molar value. Activity calls are given as the source filed them. The rule behind the calls is not given here.
Legend:
[1] = system: Mycobacterium tuberculosis; test: Inhibition of Mycobacterium tuberculosis Zinc metalloprotease-1 at 40 uM using angiotensin 2 as substrate preincubated for 3 mins and measured after 20 mins by MALDI-TOF MS analysis relative to control
How it was run: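 Human angiotensin II substrate in NH4HCO3 was preincubated 3 min at 37 °C with inhibitor in acetone (acetone alone for control). Recombinant Mtb Zmp1 was added and the reaction ran 20 min at 37 °C. Cleavage was followed by MALDI-TOF MS (reflectron positive mode). Inhibition rate at 40 µM was taken as the inverted ratio of time-course slopes, inhibited versus control. Phosphoramidon reference at 40 µM final.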

[2] = Inhibition of Mycobacterium tuberculosis Zinc metalloprotease-1 using angiotensin 2 as substrate preincubated for 3 mins and measured after 20 mins by MALDI-TOF MS analysis
How it was run: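 Zmp1 digestion of human angiotensin II in NH4HCO3 at 37 °C: 3 min preincubation with inhibitor, then 20 min reaction with recombinant Mtb Zmp1, monitored by MALDI-TOF MS. IC50 derived from slope ratios, inhibited versus control, at three inhibitor concentrations within 20–80 µM.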

[3] = Cytotoxicity against mouse RAW264.7 cells assessed as reduction in cell viability after 24 hrs by neutral red dye based assay
How it was run: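 Neutral red uptake assay on RAW264.7 murine macrophages in DMEM + 10% heat-inactivated FCS, 40.000 cells/well, seeded the day before. Two-fold serial dilutions from 128 µM final. Exposure 24 h at 37 °C, 5% CO2; then neutral red for 3 h, extraction with 1:1 ethanol/acetic acid. OD read at 530 nm (reference 620 nm).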

[4] = system: Mycobacterium tuberculosis; test: Antimycobacterial activity against Mycobacterium tuberculosis H37Ra infected in mouse RAW264.7 cells assessed as inhibition of intracellular bacterial growth at 10 uM after 24 hrs by luciferase reporter gene based assay; type: functional, organism-based
How it was run: (§1)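 Murine RAW264.7 macrophages (DMEM + 10% heat-inactivated FCS, 37 °C, 5% CO2; 40.000 cells/well) infected 2 h at 37 °C with luciferase-reporter Mtb H37Ra (pSMT1) at MOI 10. Extracellular bacteria were killed with 100 µg/ml gentamicin for 1 h. Compounds were given at 10 and 100 µM final; isoniazid reference 0.1 µM. After 24 h, cells were lysed in 1% Triton X-100 and read by luminescence after n-decanal addition. Inhibition % was calculated versus untreated control; mean of triplicates.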

[5] = Selectivity index, ratio of CC50 for mouse RAW264.7 cells to MIC90 for antimycobacterial activity against Mycobacterium tuberculosis H37Rv; type: toxicity; details: read-out: Selectivity Index
[6] = system: Mycobacterium tuberculosis; test: Antimycobacterial activity against Mycobacterium tuberculosis H37Ra infected in mouse RAW264.7 cells assessed as inhibition of intracellular bacterial growth at 10 uM after 24 hrs by luciferase reporter gene based assay relative to control; type: functional; details: RAW264.7, 24 h, read-out: INH; how it was run: as §1
[7] = system: Mycobacterium tuberculosis; test: Antimycobacterial activity against Mycobacterium tuberculosis H37Ra infected in mouse RAW264.7 cells assessed as inhibition of intracellular bacterial growth at 100 uM after 24 hrs by luciferase reporter gene based assay; type: functional, organism-based; how it was run: as §1
[8] = system: Mycobacterium tuberculosis; test: Antimycobacterial activity against Mycobacterium tuberculosis H37Ra infected in mouse RAW264.7 cells assessed as inhibition of intracellular bacterial growth at 100 uM after 24 hrs by luciferase reporter gene based assay relative to control; type: functional; details: RAW264.7, 24 h; how it was run: as §1

| Compound | inhibition [1] [%] | pIC50 [2] | CC50 at 24 h [3] [µM] | inhibition [4] | selectivity ratio [5] | percent inhibition of intracellular bacterial growth at 10 µM [6] [%] | inhibition [7] | inhibition in vivo at 100 µM [8] [%] |
| --- | --- | --- | --- | --- | --- | --- | --- | --- |
| C=CCONC(=O)C(C)N1C(=O)S/C(=C\c2ccc(F)cc2)C1=O (centres undefined) | 95.5 | 3.80 to 4.70 | > 128 | – | – | – | – | – |
| CCCC/C=C1\SC(=O)N(C(C)C(=O)NOCc2ccccc2)C1=O (centres undefined) | 37.1 | 3.80 to 4.70 | 43.9 | inactive | > 0.7 | – | – | – |
| C=CCONC(=O)CN1C(=O)CSC1=O | 92.2 | 3.80 to 4.70 | > 128 | – | – | 30.2 | – | – |
| C=CCONC(=O)CN1C(=O)S/C(=C\c2ccccc2)C1=O | 59 | 3.80 to 4.70 | > 128 | – | – | – | – | – |
| C=CCONC(=O)C(C)N1C(=O)CSC1=O (centres undefined) | 57.9 | 3.80 to 4.70 | > 128 | – | – | 21.6 | – | – |
| C=CCONC(=O)CN1C(=O)S/C(=C\CCCC)C1=O | 89.9 | 4.74 | > 128 | – | > 2.1 | – | Active | – |
| CC(C(=O)NOCc1ccccc1)N1C(=O)CSC1=O (centres undefined) | 78.1 | 3.80 to 4.70 | > 128 | – | – | – | – | – |
| CC(C(=O)NOCc1ccccc1)N1C(=O)S/C(=C\c2ccc(C(F)(F)F)cc2)C1=O (centres undefined) | 16.3 | 3.80 to 4.70 | > 128 | – | – | 19.4 | – | – |
| O=C(CN1C(=O)S/C(=C\c2ccc(F)cc2)C1=O)NOCc1ccccc1 | 78.3 | 3.80 to 4.70 | > 128 | – | – | 20.6 | – | – |
| CC(C(=O)NOCc1ccccc1)N1C(=O)S/C(=C\c2ccc(F)cc2)C1=O (centres undefined) | 95.8 | 3.80 to 4.70 | > 128 | – | – | 25.1 | – | – |
| O=C(CN1C(=O)S/C(=C\c2ccc(C(F)(F)F)cc2)C1=O)NOCc1ccccc1 | 64.9 | 4.42 | > 128 | – | – | 48.8 | – | 70.4 |
| C=CCONC(=O)CN1C(=O)S/C(=C\c2ccc(F)cc2)C1=O | 69.8 | 3.80 to 4.70 | > 128 | – | – | – | – | – |
| O=C(CN1C(=O)CSC1=O)NOCc1ccccc1 | 31.9 | 3.80 to 4.70 | > 128 | – | – | – | – | – |
| CC/C(=C(\c1ccccc1)c1ccc(OCCN(C)C)cc1)c1ccccc1 [TAMOXIFEN] | – | – | 11.1 | – | – | – | – | – |
| C=CCONC(=O)C(C)N1C(=O)S/C(=C\c2ccc(C(F)(F)F)cc2)C1=O (centres undefined) | 44.5 | 3.80 to 4.70 | > 128 | inactive | – | – | – | – |
| CC(C(=O)NOCc1ccccc1)N1C(=O)S/C(=C\c2ccccc2)C1=O (centres undefined) | 93.3 | 3.80 to 4.70 | > 128 | – | – | 46.9 | – | – |
| C=CCONC(=O)C(C)N1C(=O)S/C(=C\c2ccccc2)C1=O (centres undefined) | 13 | 3.80 to 4.70 | > 128 | – | – | – | – | – |
| CCCC/C=C1\SC(=O)N(CC(=O)NOCc2ccccc2)C1=O | 99.8 | 3.80 to 4.70 | > 128 | inactive | – | – | – | – |
| O=C(CN1C(=O)S/C(=C\c2ccccc2)C1=O)NOCc1ccccc1 | 59.5 | 3.80 to 4.70 | > 128 | – | – | 38.3 | – | – |
| C=CCONC(=O)C(C)N1C(=O)S/C(=C\CCCC)C1=O (centres undefined) | 34.7 | 3.80 to 4.70 | > 128 | – | – | – | – | – |
| CC(C)C[C@H](NP(=O)(O)O[C@@H]1O[C@@H](C)[C@H](O)[C@@H](O)[C@H]1O)C(=O)N[C@@H](Cc1c[nH]c2ccccc12)C(=O)O [PHOSPHORAMIDON] | 78 | 3.80 to 4.70 | – | – | – | – | – | – |
| C=CCONC(=O)CN1C(=O)S/C(=C\c2ccc(C(F)(F)F)cc2)C1=O | 87.2 | 3.80 to 4.70 | > 128 | inactive | – | – | – | – |

From ChEMBL document CHEMBL4373742, “Novel thiazolidinedione-hydroxamates as inhibitors of Mycobacterium tuberculosis virulence factor Zmp1” (Eur J Med Chem, 2020)
